Source: ChEMBL document CHEMBL3739347, “Tubulin modulating antifungal and antiproliferative pyrazinone derivatives” (Bioorg Med Chem, 2016)
Calls of active or inactive are those of the source. The rule behind the calls is not given here.

Assays:
Puccinia triticina [1] = assay: Antifungal activity against Puccinia recondita f. sp. tritici infected in wheat seedlings at 10 ppm relative to control; assay type: functional
How it was run: (§1)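 Test suspension sprayed to run-off on Stevens wheat seedlings. Next day inoculated with a Puccinia recondita f. sp. tritici spore suspension. Held 24 h in a saturated atmosphere at 20 °C, then 7 days in a 20 °C growth chamber before disease rating. Rates in ppm. Given as percent control versus untreated control plants.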

Botrytis cinerea [2] = assay: Antifungal activity against Botryotinia fuckeliana infected in orange pixie tomato seedlings at 10 ppm relative to control; assay type: functional
How it was run: (§2)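 Orange Pixie tomato seedlings sprayed to run-off with test suspension, then inoculated next day with a Botryotinia fuckeliana spore suspension. Kept saturated at 20 °C for 48 h, then 1 more day at 24 °C in a growth chamber before rating. Rates in ppm. Expressed as percent control relative to untreated control plants.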

Botrytis cinerea [3] = assay: Antifungal activity against Botryotinia fuckeliana infected in orange pixie tomato seedlings at 40 ppm relative to control; assay type: functional; how it was run: as §2
Parastagonospora nodorum [4] = assay: Antifungal activity against Stagonospora nodorum infected in wheat seedlings at 10 ppm relative to control; assay type: functional
How it was run: (§3)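 Wheat seedlings, treated the day before, inoculated with a Stagonospora nodorum spore suspension. Held in a saturated atmosphere at 20 °C for 48 h, then 5 days in a growth chamber at 22 °C, then disease rated. Rates in ppm. Scored as percent control relative to untreated control plants.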

Parastagonospora nodorum [5] = assay: Antifungal activity against Stagonospora nodorum infected in wheat seedlings at 40 ppm relative to control; assay type: functional; how it was run: as §3
[6] = Antiproliferative activity against human Rhabdomyosarcoma cells after 96 hrs by MTS assay; assay type: functional, cell-based; conditions: Rhabdomyosarcoma cell
How it was run: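 Rhabdomyosarcoma cells (ATCC CCL-136) seeded at 10,000 cells/well and allowed to adhere 1–3 h. Medium then replaced with compound-containing medium over a concentration range. Grown 96 h at 37 °C, 5% CO2. Viable cells read by MTS/PMS formazan after 3–4 h at 37 °C, absorbance 490 nm. Data normalized to solvent-only wells; IC50 in nM.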

Puccinia triticina [7] = assay: Antifungal activity against Puccinia recondita f. sp. tritici infected in wheat seedlings at 2 ppm relative to control; assay type: functional; how it was run: as §1
Botrytis cinerea [8] = assay: Antifungal activity against Botryotinia fuckeliana infected in orange pixie tomato seedlings at 2 ppm relative to control; assay type: functional; how it was run: as §2
Puccinia triticina [9] = assay: Antifungal activity against Puccinia recondita f. sp. tritici infected in wheat seedlings at 40 ppm relative to control; assay type: functional; how it was run: as §1
Parastagonospora nodorum [10] = assay: Antifungal activity against Stagonospora nodorum infected in wheat seedlings at 2 ppm relative to control; assay type: functional; how it was run: as §3
Botrytis cinerea [11] = assay: Antifungal activity against Botryotinia fuckeliana infected in orange pixie tomato seedlings at 200 ppm relative to control; assay type: functional; how it was run: as §2
Puccinia triticina [12] = assay: Antifungal activity against Puccinia recondita f. sp. tritici infected in wheat seedlings at 200 ppm relative to control; assay type: functional; how it was run: as §1
Parastagonospora nodorum [13] = assay: Antifungal activity against Stagonospora nodorum infected in wheat seedlings at 200 ppm relative to control; assay type: functional; how it was run: as §3
Tubulin (Bos taurus) = Tubulin (Bos taurus) (UniProt Q6B856+Q862L2+Q862F3); assay: Induction of bovine tubulin polymerization at 3 uM by microplate reader; assay type: protein assay
How it was run: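 Purified bovine tubulin at 4 mg/ml in 80 mM PIPES pH 6.9, 0.5 mM EGTA, 2 mM MgCl2, 1 mM GTP. Compound added at reaction start at constant DMSO. Polymerization started at 37 °C and followed over time by absorbance at 340 nm. Controls: paclitaxel 10 µM (positive) and 0.5% DMSO (negative).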

Activity (Tubulin (Bos taurus))	Compound	Activity (Puccinia triticina [1])	Activity (Botrytis cinerea [2])	Activity (Botrytis cinerea [3])	Activity (Parastagonospora nodorum [4])	Activity (Parastagonospora nodorum [5])	IC50 [6]	Activity (Puccinia triticina [7])	Activity (Botrytis cinerea [8])	Activity (Puccinia triticina [9])	Activity (Parastagonospora nodorum [10])	Activity (Botrytis cinerea [11])	Activity (Puccinia triticina [12])	Activity (Parastagonospora nodorum [13])
	CC[C@H](C)Cn1c(-c2c(F)cc(F)cc2F)c(Cl)nc(-n2cccn2)c1=O	100%	100%	100%	99%	100%	20 nM	99%	100%	100%	0%			
	CCC(C)Cn1c(-c2c(F)cc(F)cc2F)c(Cl)nc(-n2cccn2)c1=O (centres undefined)	100%	100%	100%	98%	100%		89%	100%	100%	0%	100%	100%	100%
	CC(C)Cn1c(-c2c(F)cccc2F)c(Cl)nc(-c2cnccn2)c1=O	0%	83%	98%	0%	0%				89%		98%	99%	98%
Active	CC(C)Cn1c(-c2c(F)cc(F)cc2F)c(Cl)nc(-n2cccn2)c1=O	100%	100%	100%	90%	100%		92%	100%	100%	0%	100%	100%	100%
	CC(C)Cn1c(-c2c(F)cccc2F)c(Cl)nc(-c2cn(C)cn2)c1=O	0%	0%	99%	0%	67%		0%	0%	97%	0%	100%	99%	97%
	CC(C)Cn1c(-c2c(F)cccc2F)c(Cl)nc(-c2nccn2C)c1=O	0%	0%	0%	0%	0%				0%		0%	0%	0%
	CC(=O)Nc1nc(Cl)c(-c2c(F)cccc2F)n(CC(C)C)c1=O	0%	15%	92%	0%	0%				90%		99%	99%	0%
	CC[C@H](C)Cn1c(-c2c(F)cccc2F)c(Cl)nc(-n2nc(C)cc2C)c1=O	0%	0%	0%	0%	0%				22%		0%	73%	0%
	CC[C@H](C)Cn1c(-c2c(F)cc(OCCCNC)cc2F)c(Cl)nc(-n2cccn2)c1=O.Cl	99%	99%	99%	33%	88%	0.6 nM	68%	21%	100%	0%	100%	100%	100%
	CC[C@H](C)Cn1c(-c2c(F)cccc2F)c(Cl)nc(-n2ccnc2)c1=O	0%	0%	0%	0%	0%				0%		0%	0%	0%
	CC(C)Cn1c(-c2c(F)cccc2F)c(Br)nc(-n2cccn2)c1=O	88%	99%	100%	86%	100%				99%		100%	100%	100%
